Bioassay records deposited in PubChem by Johns Hopkins Ion Channel Center.
MrgX1 allo act: allosterically activates human MrgX1 receptor signaling; Q96LB2; MrgX1-HEK293, Fluo-4 calcium flux, FDSS; stronger effect = higher value; B-score at 10 µM; hit rate 0.63% among 310,000;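 active means plate-corrected calcium response at least 3 library SD above typical, normal starting fluorescence, not activating the receptor alone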;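 further: compound read alongside a low EC10 to EC30 dose of BAM8-22 agonist; peak minus trough fluorescence over baseline measured at the second addition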
Target sequence (Q96LB2 whole entry, looked up): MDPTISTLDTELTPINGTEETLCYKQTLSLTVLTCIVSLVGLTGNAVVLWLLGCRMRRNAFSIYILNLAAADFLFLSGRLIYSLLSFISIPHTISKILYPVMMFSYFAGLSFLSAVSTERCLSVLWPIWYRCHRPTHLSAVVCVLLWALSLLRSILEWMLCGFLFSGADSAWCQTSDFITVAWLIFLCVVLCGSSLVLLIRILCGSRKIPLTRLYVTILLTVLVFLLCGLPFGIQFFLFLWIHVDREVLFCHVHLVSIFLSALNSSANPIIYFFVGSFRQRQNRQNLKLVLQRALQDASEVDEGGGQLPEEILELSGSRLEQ
MrgX1 ag: human MrgX1 receptor agonism, primary screen | MrgX1-HEK293 cells, Fluo-4 calcium fluorescence, agonist mode; stronger effect = higher value | hit rate 0.44% among 310,000 | B-score at 10 µM;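 active means calcium response B-score plate-corrected fluorescence ratio at least 3 library SD, with starting fluorescence B-score inside 5 SD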
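times = overnight plating, then 30 min 37 °C plus 30 min room-temperature dye loading | assay system = stable human MrgX1 HEK293 cell line | input = fifteen thousand cells per well | signal = kinetic calcium dye fluorescence, Fluo-4 NW | dosing = compound delivered in addition one of three | read-out = B-scored fluorescence response ratio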
MrgX1 antag: antagonists of human MrgX1 receptor. Q96LB2. MRGX1-HEK293 calcium flux, Fluo-4, BAM8-22 antagonism; stronger effect = lower value. B-score at 10 µM. hit rate 1.3% among 310,000;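 active means calcium-response B-score plate-corrected more than 3 library SD below zero, starting fluorescence within 5 deviations, no agonist response on first addition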;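 further: peak minus trough fluorescence over baseline after final BAM8-22 challenge near maximal dose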
RGS4 act: potentiators or activators of RGS4. HEK293 M3R/inducible RGS4, carbachol calcium flux Fluo4; stronger effect = lower value. B-score at 10 µM. hit rate 0.92% among 310,000;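 active means B-score of the integrated calcium signal more than 4 SD below the library mean, with starting fluorescence not abnormally high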;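 further: negative B-score means reduced calcium response which marks RGS4 activation or potentiation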
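test system = M3R-expressing HEK293 line, RGS4 induced by doxycycline | probe or stimulus = carbachol at ECmax as muscarinic agonist stimulus | timing = dye loading 30 min 37 °C, buffer rest 30 min RT | signal = calcium dye Fluo4 fluorescence | evaluation = B score from integrated fluorescence ratio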
RGS4 inh: inhibitors of human RGS4. P49798. hit rate 0.45% among 310,000. B-score at 10 µM. HEK293 M3R/RGS4 inducible, Fluo-4 calcium flux; stronger effect = higher value; triggered by carbachol at its EC20. AID 463165;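 active means B-score, a plate-corrected calcium signal, over three deviations above library mean, with baseline fluorescence within five deviations of library mean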;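 further: RGS4 expression induced by doxycycline in cells with stable M3 receptor; B-score is computed from the integrated fluorescence ratio over baseline after carbachol; higher B-score means a larger calcium signal and so more RGS4 inhibition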
Target sequence (P49798 whole entry, looked up): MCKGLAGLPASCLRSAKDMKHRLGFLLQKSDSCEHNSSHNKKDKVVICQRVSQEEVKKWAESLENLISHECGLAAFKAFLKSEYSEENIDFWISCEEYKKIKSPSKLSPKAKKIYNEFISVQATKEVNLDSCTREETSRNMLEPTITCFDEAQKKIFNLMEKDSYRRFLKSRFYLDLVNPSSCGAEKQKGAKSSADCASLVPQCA
MrgX1 ant reconf: confirmation of human MrgX1 receptor antagonists. shares compounds with MrgX1 antag. MrgX1-HEK293, BAM8-22 calcium flux, Fluo-4; stronger effect = lower value. remaining BAM8-22 calcium response % of control (stronger effect = lower value), % at 10 µM. hit rate 19% among 2,300;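 active means remaining agonist calcium response no higher than 100% minus 3 SD of agonist-only control wells, with starting fluorescence near control levels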;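 further: agonist BAM8-22 given at a near maximal EC90 to ECmax level; peak minus minimum fluorescence divided by baseline after agonist addition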
HEK293 Ca flux: counter-screen for MrgX1 antagonists: effect in parental HEK293 cells; shares compounds with MrgX1 antag; Fluo-4 calcium fluorescence, FDSS; fluorescence ratio F(max-min)/F0 at 10 µM; hit rate 2% among 4,000;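 active means duplicate-averaged calcium fluorescence ratio at least three times the standard deviation of buffer wells, a nonspecific response in parental cells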
HEK293 Ca counter: counter-screen for MrgX1 allosteric activators: effect in parental HEK293 cells; hit rate 0.4% among 4,000; parental HEK293 calcium flux, Fluo-4 fluorescence ratio; stronger effect = higher value; shares compounds with MrgX1 antag; fluorescence ratio F(max-min)/F0 at 10 µM; AID 624114;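 active means calcium fluorescence ratio, averaged over duplicates, at least 3 SD of the buffer-well ratio, meaning a nonspecific response in receptor-free cells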;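 further: untransfected parental HEK293 lacking MrgX1 used as counterscreen for MrgX1 allosteric activators; fluorescence change taken during the second addition on a kinetic imager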
HEK293 Ca cntr2: counter-screen for MrgX1 activators: effect in parental HEK293 cells | shares compounds with MrgX1 antag | Fluo-4 calcium fluorescence (FDSS); stronger effect = higher value | fluorescence ratio F(max-min)/F0 at 10 µM | hit rate 8.7% among 4,000 | AID 624115;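 active means calcium fluorescence ratio at least three times the spread of buffer wells, meaning a non-specific response in parental cells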
* = called active by the depositor; i = inactive; x = no result given. Sampled rows, rich in hits. Any-hit rate of the full collection: about 3.5%.

SMILES	MrgX1 allo act	MrgX1 ag	MrgX1 antag	RGS4 act	RGS4 inh	MrgX1 ant reconf	HEK293 Ca flux	HEK293 Ca counter	HEK293 Ca cntr2
O=C(CCc1ccc(O)cc1)c1c(O)cc(O)cc1O[C@@H]1O[C@H](CO)[C@@H](O)[C@H](O)[C@H]1O	i	i	i	i	i	x	x	x	x
O=C1OCCC1Sc1nnc(-c2cccc(Br)c2)o1 (stereo not given)	i	i	-5.1*	i	i	i	i	i	i
Cc1cc(C)n(S(=O)(=O)c2ccc3oc(=O)ccc3c2)n1	i	i	i	i	i	x	x	x	x
Cc1ccc(S(=O)(=O)N2CCN(C(=O)C(C)Cn3cncn3)CC2)cc1 (stereo not given)	i	i	i	i	i	x	x	x	x
CCOC(=O)c1ccccc1NC(=O)N[C@@H](C)C(=O)OC	i	i	-4.57*	i	i	i	i	i	i
NC(=O)C1CCN(c2oc(/C=C/c3ccccc3)nc2S(=O)(=O)c2ccccc2)CC1	i	i	i	i	i	x	x	x	x
COCCN(C(=O)C1CC1)c1nnc(-c2cccc(C)c2)s1	i	i	-5.38*	i	i	i	i	i	i
N#Cc1ccccc1Cn1cc(C#N)c2ccccc21	i	i	i	i	i	x	x	x	x
CCS(=O)(=O)N1CCC(C(=O)NCc2ccc(OC)cc2)CC1	i	i	-6.33*	i	i	i	i	i	i
CCOc1cc(C)c(C(C)C)cc1S(=O)(=O)N1CCOCC1	i	i	i	i	i	x	x	x	x
C=CCn1c(SCCCCCC)nc(O)cc1=O	i	i	i	i	i	x	x	x	x
Cc1ccc(-c2cc(C(=O)Nc3ccc(S(=O)(=O)Nc4ncccn4)cc3)c3ccccc3n2)cc1	i	i	-5.68*	i	i	i	i	i	i
CCOC(=O)Cn1cc(C(=O)C(C)(C)C)c2ccccc21	i	i	-4.88*	i	i	i	i	i	i
Cc1nc2n(n1)C(c1ccccc1)C1=C(CC(c3ccco3)CC1=O)N2 (stereo not given)	i	i	-7.91*	i	i	i	i	i	i
O=c1[nH]c(-c2ccc(F)cc2)nc2c1sc(=S)n2-c1ccccc1	i	i	i	i	i	x	x	x	x
Cc1nn2c(NCCN3CCOCC3)c3c(nc2c1-c1ccccc1)CCCC3	i	i	-5.91*	i	i	i	i	i	i
O=C(CNC(=O)c1ccccc1)NCC(=O)OCC(=O)c1ccc(F)cc1	i	i	-4.85*	i	i	i	i	i	i
C/C(=N\N=C1\NC(=O)C(CC(=O)NCc2ccccc2)S1)C(C)C (stereo not given)	i	i	i	i	i	x	x	x	x
O=C(NCCN1CCOCC1)c1ccc(/C=C2\Sc3ccccc3N(Cc3ccccc3F)C2=O)cc1	i	i	i	i	i	x	x	x	x
CCCCOc1ccc(Br)cc1CSC(=N)N	x	x	x	i	i	x	x	x	x
CC(=O)Nc1ccc(NS(=O)(=O)C(F)(F)F)cc1	i	i	-8.72*	i	i	i	i	i	i
CC(=O)N1CN(CCCn2ccnc2)Cc2c1sc1c2CCCC1	i	i	-5.76*	i	i	i	i	i	i
Cc1nc2ccc(S(=O)(=O)NCC(=O)N(C)Cc3ccccc3)cc2s1	i	i	i	i	i	x	x	x	x
CCOc1c(OC)cccc1C1CC(=O)Nc2cc3c(cc21)OCCO3 (stereo not given)	i	i	-4.89*	i	i	i	i	i	i
CC(C)c1ccc(-c2nc(N3CCCC3)nc3n[nH]c(N)c23)cc1	i	i	-5.36*	i	i	i	i	i	i
SMILES	MrgX1 allo act	MrgX1 ag	MrgX1 antag	RGS4 act	RGS4 inh	MrgX1 ant reconf	HEK293 Ca flux	HEK293 Ca counter	HEK293 Ca cntr2
COc1ccc(C(CNC(=O)c2ccc(-c3ccccc3Cl)o2)N2CCOCC2)cc1 (stereo not given)	i	i	i	i	i	x	x	x	x
CC1Sc2ccc(C(=O)Nc3ccccc3OC(F)F)cc2NC1=O (stereo not given)	i	i	i	i	i	x	x	x	x
CC(=O)Nc1ccc(NC(=O)c2ccccc2C)cc1	i	i	i	i	i	x	x	x	x
CCOC(=O)C1=C(O)/C(=C\c2sccc2C)N=C1C	i	i	-5.24*	i	i	i	i	i	i
COC(=S)Nc1cccc(C(F)(F)F)c1	i	i	i	i	i	x	x	x	x
O=C(Cn1cc2c(n1)CCCC2)N1CCc2ccccc21	i	i	-7.09*	i	i	i	i	i	i
Nc1nnc(SCc2cc3c(cc2Cl)OCO3)s1	i	i	-6.34*	i	i	i	i	i	i
CCOC(=O)C1=C(COC(=O)CNC(=O)c2ccc(Cl)cc2Cl)NC(=O)NC1C (stereo not given)	i	i	i	i	i	x	x	x	x
NCCSC1CC(=O)N(c2ccc(Cl)c(Cl)c2)C1=O (stereo not given)	i	i	i	i	i	x	x	x	x
C=CCNC(=O)CSc1nc2sccc2c(=O)n1-c1ccccc1	i	i	-5.09*	i	i	i	i	i	i
CC1(c2nnc(-c3cccc(Cl)c3)o2)CC(c2ccccc2)=NO1 (stereo not given)	i	i	i	i	i	x	x	x	x
O=C(CCc1nnc2ccc(N3CCOCC3)nn12)Nc1ccc(F)cc1F	i	i	i	i	i	x	x	x	x
S=C(Nc1ccccc1)Nc1cccc(Br)c1	i	i	-5.41*	i	i	63.3%*	i	i	i
CCOC(=O)c1c(C)[nH]c(C(=O)OCc2ccccc2)c1C	i	i	i	i	i	x	x	x	x
COc1ccc(CC(=O)Nc2ccc(N(C)C)c3ccccc23)cc1	i	i	i	i	i	x	x	x	x
COc1ccc(-c2csc(/C(C#N)=C\c3ccc(O)c([N+](=O)[O-])c3)n2)cc1OC	i	i	-11.2*	i	i	41.2%*	i	i	i
